# Compound activity from PubChem BioAssay.
# M4 ag = agonists of human muscarinic M4 receptor (CHRM4) | CHO-K1 hM4/Gqi5, Fluo-8 calcium fluorescence; vehicle 0%, full acetylcholine response 100% | AID 624127 | 360,000 tested, 0.14% active | P08173 | activation, % at 3 µM;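 active = activation above the run mean over all test wells plus 3 SD, cut at about 32% in these data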;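 also: peak over basal fluorescence ratio per well then scaled between controls; 0% = DMSO wells and 100% = acetylcholine at EC100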
# Target sequence (P08173 whole entry, looked up): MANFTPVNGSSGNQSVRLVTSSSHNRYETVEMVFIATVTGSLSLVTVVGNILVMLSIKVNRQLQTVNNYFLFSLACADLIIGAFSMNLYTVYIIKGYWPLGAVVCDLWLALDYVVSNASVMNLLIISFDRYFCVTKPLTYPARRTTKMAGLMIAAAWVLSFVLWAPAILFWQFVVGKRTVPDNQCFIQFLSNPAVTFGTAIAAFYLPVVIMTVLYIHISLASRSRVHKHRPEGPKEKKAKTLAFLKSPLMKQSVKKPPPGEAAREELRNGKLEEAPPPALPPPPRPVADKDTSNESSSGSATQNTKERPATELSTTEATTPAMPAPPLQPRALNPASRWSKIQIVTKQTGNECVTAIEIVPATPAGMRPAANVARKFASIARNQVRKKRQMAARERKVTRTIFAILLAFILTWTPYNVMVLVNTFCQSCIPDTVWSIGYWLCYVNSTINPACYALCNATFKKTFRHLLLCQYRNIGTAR
# M4 PAM = potentiates acetylcholine response at human M4 receptor; activation, % at 3 µM; P08173; CHO-K1 hM4/Gqi5, Fluo-8 calcium fluorescence, ACh EC20; 0% = ACh EC20, 100% = maximal ACh; 360,000 tested, 0.4% active;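 active = activation above its plate's cutoff, the mean activation of sample wells plus 3 SD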
# CHRM5 agonist = agonists of human muscarinic M5 receptor (CHRM5); P08912; CHO-K1 hM5 cells, Fluo-8 calcium fluorescence; 0% DMSO wells, 100% maximal acetylcholine response; activation, % at 3 µM; 360,000 tested, 0.19% active; AID 624037;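 active = activation above the run's mean over test compounds plus 3 SD, cut at about 23% in these data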;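 also: signal is peak over basal fluorescence ratio across the kinetic read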
# M5 antag = CHRM5 antagonism in calcium assay; CHO-hM5 cells, Fluo-8 calcium fluorescence, ACh EC80; inhibition, % at 3 µM; 360,000 tested, 0.59% active; AID 624040;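 active = inhibition above a per-plate cutoff, the mean of that plate's test compounds plus 3 SD, cut at about 27% in these data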;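 also: 0% = acetylcholine EC80 with DMSO and 100% = DMSO without agonist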
# M5 PAM = positive allosteric modulators of human muscarinic M5 receptor; CHO-K1 hM5, Fluo-8 calcium, ACh EC20 PAM; 0% = ACh EC20, 100% = ACh EC100; activation, % at 3 µM; P08912; 360,000 tested, 0.3% active;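 active = activation above the run cutoff, the mean activation of all test compounds plus 3 SD, cut at about 18% in these data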
#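 Assay system – human M5 receptor in CHO-K1 cells · Read-out – % activation, ACh-normalized · Technique – Fluo-8 calcium fluorescence · Dosing – single-point, 3 µM nominal · Incubation – Fluo-8 loading 80 min at 37 °C plus 30 min room temperature · Repeats – singlicate, one well per test compound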
# M4 antag = CHRM4 antagonism in calcium assay; P08173; CHO-hM4 cells, ACh EC80, Fluo-8 calcium fluorescence; inhibition, % at 3 µM; 360,000 tested, 0.73% active;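 active = inhibition above its plate's cutoff, the mean inhibition of sample wells plus 3 SD, cut at about 27% in these data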;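 also: 0% = acetylcholine EC80 with DMSO and 100% = DMSO without agonist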
# * = called active by the depositor. Compounds with a hit are over-represented: about 1.9% of the library has one in this group of screens.
SMILES,M4 ag,M4 PAM,CHRM5 agonist,M5 antag,M5 PAM,M4 antag
COc1ccc(O)c(C(=O)c2coc(=N)c(C(=O)Nc3ccc(SC(F)F)cc3)c2)c1,28,-21,8,28*,-33,23
O=C(NCC1CCN(Cc2ccc(Cl)cc2)CC1)C1CCCN(c2ncnc3c2nc2n3CCCCC2)C1 (stereo unspecified),10,-23,-9,10,-4,84*
CCCC(=O)c1c(NC(C)C)cc(C)oc1=O,-1,39*,7,-3,-3,4
CCCCNc1nc(NCc2ccccc2)nc2ccccc12,105*,-18,80*,82*,-25,90*
CC(=O)Nc1cccc(NC(=O)c2cc(-c3cccnc3)nc3ccc(Br)cc23)c1,27,-12,6,16,-18,31*
COc1ccc(N2CCN(C(=O)COC(=O)CCOc3ccc(C(C)(C)C)cc3)CC2)cc1,1,5,-1,-6,9,-15
CC(Oc1ccc2c(-c3ccccc3)cc(=O)oc2c1)C(=O)N1CCOCC1 (stereo unspecified),2,-3,1,10,-6,8
N#CCCN(Cc1ccccc1)C(=O)Nc1ccc(F)cc1,1,-13,-4,9,1,1
CN1CCN(NC(=O)C23CC4CC(CC(C4)C2)C3)CC1,1,7,-2,-10,9,-8
CC1CCCC(C)N1C(=O)COC(=O)CSc1ccc(C(N)=O)cc1[N+](=O)[O-] (stereo unspecified),3,0,4,0,-3,-15
CCOc1ccccc1N1CCN(c2ncnc3scc(-c4ccc(OC)cc4)c23)CC1,8,-13,-5,14,-15,27*
COCCNS(=O)(=O)c1ccc2c(c1)C(=NO)c1cc(S(=O)(=O)NCCOC)ccc1-2,2,8,4,9,2,0
CC(NC(=O)Nc1cccc(Cl)c1)C(c1cccs1)N1CCCC1 (stereo unspecified),9,-2,0,9,-2,3
CC(OC(=O)c1cc(-c2cccnc2)nc2ccccc12)C(=O)Nc1ccc2ccccc2c1 (stereo unspecified),12,-24,-2,13,-16,-1
COc1ccc(C(=O)NC[C@H]2O[C@@H](n3cnc4c(N)ncnc43)[C@H](O)[C@@H]2O)cc1OC,1,5,2,-4,3,-6
C[N+]1(CC(=O)OC2CCCCCCCCCCC2)CCCC1,0,-23,-12,25,-17,35*
CN(C)CCN(C)C1CN(C2CCCC2)S(=O)(=O)C1 (stereo unspecified),1,3,-5,5,-2,-3
O=C(c1cccc(Cl)c1)N1CCC2CC1c1cc(N3CCOCC3)ccc12 (stereo unspecified),2,0,-1,0,-1,-9
CCN(C(=O)CSc1nc2ccccc2c(=O)n1Cc1ccc(C)cc1)C1CCS(=O)(=O)C1 (stereo unspecified),0,1,-4,5,-1,-1
CN(C)CCC(c1ccccc1)c1ccccn1 (stereo unspecified),1,-9,-1,15,-17,14
CCOC(=O)c1ccc(NC(=S)NN)cc1,1,20*,-5,-14,11,-12
CCC1CCCCN1C(=O)COc1ccc(S(=O)(=O)N2CCOCC2)cc1Cl (stereo unspecified),2,-1,-1,8,7,8
COc1ccc(NC(=O)CN2C(=O)S/C(=C/c3cccn3-c3ccc(C(=O)O)cc3)C2=O)cc1,0,8,-3,3,7,1
CCCCn1c(NCCN(C)C)nc2c1c(=O)[nH]c(=O)n2C,1,12,-7,-3,22*,-4
C(=C\c1ccccc1)/CN1CCN(C(c2ccccc2)c2nnnn2C2CCCCC2)CC1 (stereo unspecified),0,-11,-8,23,-22,8
SMILES,M4 ag,M4 PAM,CHRM5 agonist,M5 antag,M5 PAM,M4 antag
CCc1nnc(SCc2ccc(C(=O)OC)o2)n1N,2,12,2,-10,19*,-7
CNCCCC1Sc2ccccc2Oc2ccccc21 (stereo unspecified),4,-11,-14,13,-36,8
COc1cccc(N2CCN(C(=S)Nc3cc(C)cc(C)c3)CC2)c1,2,16,1,-7,3,-7
CCCN1C(=O)CC(Sc2ncccc2C(=O)O)C1=O (stereo unspecified),1,-2,-2,7,-2,7
COc1ccc(C(=O)/C(=C\c2ccco2)N2C=CC=CC2=C(C#N)C#N)cc1,4,-9,-7,3,-9,18
COc1cc(-c2nc3ccccn3c2/N=C/c2ccccc2)ccc1O,0,-2,51*,3,-12,7
COc1ccc(NC(=O)CN(C)C(=O)c2cccc(S(=O)(=O)N3CCN(c4ccc(F)cc4)CC3)c2)cc1,16,0,2,30*,-22,15
COc1ccc(C2NC(=S)NC(O)(C(F)(F)F)C2C(=O)c2cccs2)cc1 (stereo unspecified),2,-37,-6,5,-16,43*
COc1ccc(-c2csc(C(C)(O)c3ccccc3)n2)cc1OC (stereo unspecified),2,6,-1,-5,2,-6
O=c1c2ccccc2nc2sc(Nc3cccc(Cl)c3)nn12,1,-1,6,-15,20*,7
O=C1CCCN1CCCNCC(=O)N1c2ccccc2Sc2ccccc21,0,-18,-12,35*,-26,52*
Cc1cc(C)n(-c2nnc(C)n2/N=C/c2ccccc2OCc2ccccc2Cl)n1,-1,4,-2,8,0,2
O=C(NCC1CCCO1)c1ccc(NC(=O)c2ccc([N+](=O)[O-])cc2)cc1 (stereo unspecified),6,13*,14,-29,13,-9
CC(C)C(O)(C#CCN1CCCCC1)C(C)C,0,-6,-8,31*,-19,1
COc1ccc(C(=O)Nc2cccnc2)cc1S(=O)(=O)N1CCOCC1,1,4,0,11,20*,-4
Cc1ccc2nc(C(C)(C)C)c(Cc3cccc(Cl)c3)n2c1,-2,-15,-8,20,-22,27*
COC(=O)[C@@]12C[C@@H](CC(=O)NCc3cccc(C(F)(F)F)c3)C(=O)N(CCc3ccc(OC)c(OC)c3)C1=CCC(C)(C)C2,33*,-15,4,19,-13,27*
O=[N+]([O-])c1ccc(C2=NN(c3ccccc3)C(c3ccco3)C2)cc1 (stereo unspecified),41*,-34,214*,77*,-31,37*
